The source of these data is publication PMC12705676 (Scientific Reports, 2025).

In series [1] the test system is AGS (human gastric adenocarcinoma). Briefly: SRB cytotoxicity assay, AGS cells. The following applies: for IC50: read-out: IC50 AGS. The format is cell-based. In short, it runs like this: (§1)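 Cells plated at 3 × 10³ per well and left 24 h to attach at 37 °C, 5% CO₂. Test compound at 0–100 µM from ethanol stocks (1% final ethanol) for 72 h. Fixation in TCA (10% final), staining with 0.1% SRB, dye solubilized in 10 mM Tris, A540. Viability relative to 1% ethanol vehicle. IC50 from a four-parameter logistic fit with 95% CI; triplicate, three independent runs, mean ± SD. SI = IC50 in GES-1 divided by IC50 in the cancer line.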
Background: In SRB staining, fixed cells bind dye roughly in proportion to their protein.

For series [2], the system named is HT-29 (human colorectal adenocarcinoma). Description: SRB cytotoxicity assay, HT-29 cells. The format is cell-based. The following applies: read-out: IC50 HT-29. In short, it runs like this: as §1
Series [3] deals with PC-3 (human prostate cancer). Description: SRB cytotoxicity assay, PC-3 cells. Type of series: cell-based. The following applies: read-out: IC50 PC-3. In short, it runs like this: as §1
The nature of series [4]: DPPH radical scavenging assay. The format is biochemical. The following applies: concentration to scavenge 50% of radicals, 15 min, mean ± SD. In short, it runs like this:
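Test compound solutions (5–400 µg/mL, concentration before mixing) were added to 50 µM ethanolic DPPH and kept 15 min at room temperature in the dark, then read at 517 nm. A blank with solvent in place of compound served as control. IC50 came from linear regression of % scavenging against concentration. Three independent experiments in triplicate, mean ± SD.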
(In general: The DPPH test is a chemical assay of radical scavenging.)

The nature of series [5]: ABTS radical scavenging assay. Type of series: biochemical. The following applies: concentration to scavenge 50% of radicals, mean ± SD; for IC50: read-out: ABTS IC50. In short, it runs like this: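 ABTS radical cation generated by reacting ABTS with potassium persulfate, then diluted to an absorbance of about 0.700 at 732 nm. Test compound at several concentrations was mixed with the ABTS⁺ solution and the fall in absorbance recorded. Percent scavenging was calculated against a solvent control, with ascorbic acid as reference antioxidant. Three independent experiments in triplicate, mean ± SD.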

A further series in a line: Hemolysis assay. The format is cell-based, human. The settings on record: human, washed human red blood cells, Hemolysis (%), 30 min, 37 °C. In short, it runs like this: (§2)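 Donor blood was collected in EDTA. RBCs were pelleted at 500 × g for 10 min, washed three times in PBS and resuspended in PBS. Cells were exposed to test compound at 10–300 µg/mL for 30 min at 37 °C with gentle agitation, then spun at 1000 × g for 5 min; supernatant hemoglobin was read at 540 nm. Deionized water defined 100% and PBS 0% hemolysis. Triplicate, three independent repeats.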

The subject of a further series is human erythrocytes. Briefly: Hemolysis assay. Type of series: cell-based. The settings on record: for Hemolysis (%): 30 min, 37 °C; for Hemolysis, result in words: 10–300 µg/mL. The method, boiled down:
as §2

For series [6], the system named is GES-1 (healthy gastric epithelial cells). Description: SRB cytotoxicity assay, GES-1 non-tumor cells. The format is cell-based, human. The settings on record: read-out: IC50 GES-1, 72 h treatment, mean ± SD.
Series [7] concerns mitochondrial membrane permeability of cancer cell line. Briefly: Mitochondrial membrane permeability by flow cytometry. The format is cell-based, human. The following applies: 48 h, Rhodamine 123, flow cytometry.

Where two headings read alike, the source gives them in different places. Some results are limits rather than exact numbers.

For `CC12CCC(CC1=O)C2(C)C` (stereo not drawn) [Compound 1, camphor, reference compound], the IC50 (as a rule, the concentration at which inhibition is half-maximal) in series [1] (Homo sapiens, AGS, 72 h) is more than 100 µM; in series [2] (Homo sapiens, HT-29, 72 h) it was more than 100 µM; in series [3] (Homo sapiens, PC-3, 72 h), more than 100 µM; in series [5], more than 2630 µM. The “DPPH IC50” value in [4] was “inactive”. Besides, the “ABTS IC50” value in series [5] was “inactive”. For the same compound, in the series “Hemolysis assay”, the hemolysis at 30 min, 200 µg/mL is 9.67%. The compound further gave a hemolysis at 30 min, 300 µg/mL in the series “Hemolysis assay” of 10.1%. Moreover, the “Hemolysis (%)” value is 0% in the series with human erythrocytes (10 µg/mL), 0.06% in the series with human erythrocytes (25 µg/mL), 3.11% in the series on human erythrocytes (50 µg/mL) and 4.80% in the series on human erythrocytes (100 µg/mL).
Regarding `CC12CCC(CC1=O)C2(C)C` (stereo not drawn) [Compound 2, camphor, reference compound], the IC50 in series [1] (SRB, 72 h treatment, mean ± SD) was more than 100 µM; in series [2] (SRB, 72 h treatment, mean ± SD), more than 100 µM; in series [3] (SRB, 72 h treatment, mean ± SD), more than 100 µM; in [6], 322.7 ± 1.7 µM; in series [5], more than 2630 µM. The “DPPH IC50” value in [4] is “inactive”. The “ABTS IC50” value in [5] is “inactive”. Also, the “Hemolysis (%)” value is on record as 5.25% in the series with human erythrocytes (10 µg/mL); 6.55% with human erythrocytes (25 µg/mL); 9.61% with human erythrocytes (50 µg/mL); 11.29% with human erythrocytes (100 µg/mL); 16.16% in the series with human erythrocytes (200 µg/mL); 16.62% in the series with human erythrocytes (300 µg/mL). Moreover, the “Hemolysis, result in words” value with human erythrocytes is “concentration dependent increase in hemolysis”.
In the case of `CC1(C)C2CC[C@]1(C)C(=O)/C2=C/c1ccco1` [Compound 3, (1S,3E)-3-[(furan-2-yl)methylidene]-1,7,7-trimethylbicyclo[2.2.1]heptan-2-one], the IC50 in series [1] (Homo sapiens, AGS, 72 h) is 99.9 ± 0.2 µM; in [2] (Homo sapiens, HT-29, 72 h), more than 100 µM; in series [3] (Homo sapiens, PC-3, 72 h), more than 100 µM; in [5] it was 953 ± 1.5 µM. In addition, the “Selectivity index (SI) AGS” value in [1] (IC50 in GES-1 / IC50 in AGS) is on record as 1.85. The “Effect on mitochondrial membrane potential” value in [7] is “loss of the mitochondrial membrane potential”. The hemolysis at 30 min, 10 µg/mL in the series “Hemolysis assay” (10 µg/mL) turned out to be 6.75%. The compound also registered a hemolysis at 30 min, 25 µg/mL in “Hemolysis assay” (25 µg/mL) of 8.31%. The compound further came in with a hemolysis at 30 min, 50 µg/mL in “Hemolysis assay” (50 µg/mL) of 17.9%. Besides, the hemolysis at 30 min, 100 µg/mL in the series “Hemolysis assay” (100 µg/mL) stood at 23.6%. The hemolysis at 30 min, 200 µg/mL in the series “Hemolysis assay” is 28.2%. This compound showed a hemolysis at 30 min, 300 µg/mL in “Hemolysis assay” of 35.3%. Further, the “Hemolysis, result in words” value in the series with human erythrocytes is “concentration dependent increase in hemolysis”.
